GPR7 antagonist = blocks human GPR7 receptor signaling; P48145; GPR7-expressing cells, fluorescence antagonist assay; inhibition, % at 4.4 µM; hit rate 1.1% among 290,000; AID 1861; in the data active = inhibition above about 16%, passing the limit was not always enough;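 also: cells stimulated with the agonist NPW; 0% = agonist with vehicle and 100% = vehicle without agonist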
Target sequence (P48145 whole entry, looked up): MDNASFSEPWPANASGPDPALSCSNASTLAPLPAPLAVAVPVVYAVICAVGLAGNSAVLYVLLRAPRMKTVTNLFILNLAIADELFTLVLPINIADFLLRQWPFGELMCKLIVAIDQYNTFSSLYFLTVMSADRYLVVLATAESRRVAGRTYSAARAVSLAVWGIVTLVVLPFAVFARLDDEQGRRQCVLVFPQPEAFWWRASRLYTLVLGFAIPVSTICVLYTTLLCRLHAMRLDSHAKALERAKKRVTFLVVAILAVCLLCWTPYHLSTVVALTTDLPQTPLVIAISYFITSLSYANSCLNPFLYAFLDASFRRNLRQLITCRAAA
CHO parental Ca = signal in parental CHO cells, OX1R antagonist counter-screen. parental CHO-K1, ATP-induced calcium, Fluo-8 fluorescence. inhibition, % at 5.6 µM. hit rate 0.63% among 330,000;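 active = inhibition above that plate's mean sample inhibition plus 3 SD, cut at about 26% in these data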;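 also: 0% = ATP-challenged DMSO wells and 100% = DMSO wells without ATP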
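Test system: untransfected parental CHO cell line; also added: ATP stimulus; dosing: 5.6 µM, single dose; signal: calcium-sensitive Fluo-8 fluorescence; measure: percent inhibition of ATP-evoked calcium rise, normalized to controls; benchmarks: low control ATP plus DMSO, high control DMSO only; replication: one well per compound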
TAAR1 antagonist = human TAAR1 antagonism; CHO RD-HGA16 TAAR1, Fluo-8 calcium fluorescence, antagonist; Q96RJ0; AID 624466; hit rate 1.5% among 360,000; inhibition, % at 3 µM;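 active = inhibition above a per-plate cutoff, the mean inhibition of test compounds on that plate plus 3 SD, cut at about 49% in these data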;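 also: 0% = DMSO plus EC80 beta-PEA response and 100% = DMSO alone without agonist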
Target sequence (Q96RJ0 whole entry, looked up): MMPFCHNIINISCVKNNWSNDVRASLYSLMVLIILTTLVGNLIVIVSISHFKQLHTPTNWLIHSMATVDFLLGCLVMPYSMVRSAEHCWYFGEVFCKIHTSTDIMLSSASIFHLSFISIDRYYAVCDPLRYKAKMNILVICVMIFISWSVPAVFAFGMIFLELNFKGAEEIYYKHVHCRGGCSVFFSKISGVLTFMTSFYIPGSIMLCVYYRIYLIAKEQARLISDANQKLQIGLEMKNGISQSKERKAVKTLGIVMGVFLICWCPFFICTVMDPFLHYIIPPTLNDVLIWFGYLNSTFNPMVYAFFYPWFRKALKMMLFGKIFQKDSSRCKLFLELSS
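Test system: hTAAR1-expressing CHO RD-HGA16 cells, Gα16-coupled; Probe or stimulus: EC80 β-phenethylamine stimulus; Compound dosing: single nominal final test compound concentration of 3 µM; Timing: 140 s kinetic read after compound, 140 s after agonist; Signal: Fluo-8 calcium-sensitive fluorescence; Measure: % inhibition of agonist calcium response; Controls: DMSO and EC80 PEA controls.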
OX1R antag-1 = antagonists of human orexin 1 receptor (OX1R); inhibition, % at 6.6 µM; OX1R-expressing cells, FRET antagonist read-out; O43613; hit rate 1.8% among 330,000; in the data active = inhibition mostly above about 38%, no sharp cut-off; inactive = mostly below about 40%;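 also: 0% = agonist challenge alone and 100% = reference antagonist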
OX1R antag-2 = blocks the human orexin 1 receptor | inhibition, % at 5 µM | hit rate 0.43% among 330,000 | AID 434989 | CHO/OX1R cells, Fluo-8 calcium fluorescence, orexin A | O43613;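 active = inhibition above its plate's threshold, mean inhibition of all tested compounds on the plate plus 3 SD, cut at about 37% in these data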;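 also: 0% = orexin A challenge wells and 100% = SB-334867-A antagonist wells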
TAAR1 ag = human TAAR1 agonism | activation, % at 3 µM | hit rate 0.99% among 360,000 | AID 624467 | CHO RD-HGA16 TAAR1, Fluo-8 calcium fluorescence; vehicle wells 0%, saturating PEA agonist 100% | Q96RJ0;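 active = activation above the mean activation of all test compounds in the run plus 3 SD, cut at about 38% in these data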
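Signal – calcium-sensitive Fluo-8 signal, excitation 470-495, emission 515-575 nm · System – RD-HGA16 (CHO) cells co-expressing Gα16 and hTAAR1 · Incubation – 17-24 h seeding, 75 min 37 °C dye, 30 min RT · Compound dosing – 3 µM single concentration · Repeats – no replicates (n 1)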
Active calls of the source: *; . = no result given. The list is not random: actives were taken first. Their share in the collection is about 4.6%.

SMILES | GPR7 antagonist | CHO parental Ca | TAAR1 antagonist | OX1R antag-1 | OX1R antag-2 | TAAR1 ag
O=C(NCCS(=O)(=O)NCc1ccccc1Cl)c1ccc2c(c1)OCO2 | . | -13 | -19 | 5 | -3 | 1
CCc1nc(N2CCN(Cc3ccc4c(c3)OCO4)CC2)c2oc3ccccc3c2n1 | -6 | -39 | 20 | 17 | -39 | 8
O=C1c2cccc3c(N4CCCCC4)ccc(c23)C(=O)N1c1ccccn1 | 4 | 31 | 6 | 48 | 51* | 13
CCOC(=O)C1=C(CS(=O)(=O)c2ccccc2)NC(=O)NC1c1ccccc1OC (stereo not given) | -10 | -20 | -10 | 10 | -8 | 2
CCN(CC)C(=O)c1oc2ccc(S(=O)(=O)N3CC(C)CC(C)C3)cc2c1C (stereo not given) | 4 | 41* | -1 | 60 | 33 | 6
CCOc1cc(-c2nc3ccccn3c2NCC2CCCO2)ccc1O (stereo not given) | 14 | 2 | 57* | 9 | -12 | 24
Cc1ccc(-c2ocnc2C(=O)Nc2ccccc2NC(=O)c2ccccn2)cc1 | -4 | -22 | 25 | 20 | -29 | -1
COc1cc(-c2nnc(COC(=O)CSc3cc(C)c4ccccc4n3)o2)cc(OC)c1OC | -5 | -18 | -5 | 70* | 10 | 2
COC(=O)[C@]12C[C@H](CC(=O)N3CCOCC3)C(=O)N(Cc3ccccc3)C1=C[C@H](C(C)C)O[C@@H]2C1CC1 | . | . | -13 | . | . | 1
CC(NC(=O)Cn1cnc2c1c(=O)n(C)c(=O)n2C)c1ccccc1 (stereo not given) | -10 | -7 | -3 | 16 | -12 | 8
CCN(CC)Cc1c(O)ccc2c(-c3ccccc3)cc(=O)oc12 | -2 | -16 | -10 | 61* | -29 | 11
CC(C)NC(=O)c1ccc(COCC(F)(F)C(F)F)cc1 | 2 | -2 | 2 | 11 | -18 | 9
CSc1ccc(C(=O)NCC(=O)O)cc1[N+](=O)[O-] | -17 | -9 | -6 | 53* | -18 | 1
Cc1ccc(C)c(-c2cc(C(=O)NCc3cccs3)c3ccccc3n2)c1 | 0 | -24 | 49* | 1 | -4 | 4
CCOC(=O)c1c(NC(=O)CSc2c[nH]c3ccccc23)sc2c1CCCC2 | -2 | 0 | 1 | 1 | -19 | 0
COCCCNCCCCOc1ccc(Br)cc1C | 16 | -11 | -7 | 1 | -17 | 41*
CN(C)CCCN(C(=O)COc1ccc(Cl)cc1)c1nc2ccc(F)cc2s1 | 0 | -2 | 5 | 8 | -19 | 41*
O=C1C(=O)c2cccnc2-c2ncccc21 | . | . | 4 | . | . | 22
O=C(Nc1ccc(Cl)c(C(F)(F)F)c1)c1ccncc1 | 3 | -12 | -25 | 32 | -7 | 21
C[C@H](O)CNC(=O)c1[nH]cnc1C(=O)N[C@@H](C)c1ccccc1 | . | . | -14 | . | . | 1
O=C(CNc1cccc(Br)c1)Nc1ccc(S(=O)(=O)N2CCCCC2)cc1 | . | . | -9 | . | . | 10
O=C1C=C(Nc2ccccc2C(=O)O)c2ccccc2C1=O | -13 | -5 | -14 | 51 | -6 | 1
O=C(C(=O)N1CCC(CNS(=O)(=O)c2ccc3ccccc3c2)CC1)c1cc2ccccc2o1 | . | . | -8 | . | . | 2
CSCCC(NC(=O)OCc1ccccc1)C(=O)NC(Cc1c[nH]c2ccccc12)C(=O)O (stereo not given) | . | . | -28 | . | . | 1
N#Cc1cc([N+](=O)[O-])ccc1NC(=O)CSc1n[nH]c(=O)[nH]c1=O | . | -13 | 7 | 45* | -13 | 0
SMILES | GPR7 antagonist | CHO parental Ca | TAAR1 antagonist | OX1R antag-1 | OX1R antag-2 | TAAR1 ag
CCCSc1nnc2nc3c(nn12)c1ccccc1n3C | -2 | 1 | -22 | 66* | 2 | -3
CC(=O)c1sc(NC(=O)C=C(C)C)nc1C | 3 | -2 | -2 | 17 | -9 | 15
CN(Cc1c(C(=O)N/N=C/c2ccccc2O)nnn1-c1nonc1N)C1CCCCC1 | . | . | -5 | . | . | 2
COc1cc(NC(=O)NCCN2CCN(c3ccc(Cl)cc3)CC2)ccc1C | 15 | 14 | 36 | 1 | 17 | 48*
Cn1c(=O)c2c(nc(NCc3ccco3)n2C/C=C/c2ccccc2)n(C)c1=O | . | 39* | 35 | 66 | 47* | 21
COc1ccc(S(=O)(=O)N(C)C[C@H]2Oc3c(NC(=O)Nc4ccccc4)cccc3C(=O)N([C@H](C)CO)C[C@@H]2C)cc1 | . | . | 57* | . | . | 12
CN1CCN(CC(=O)Nc2cc(N3CCOCC3)ccc2[N+](=O)[O-])CC1 | -13 | 2 | 0 | 65* | -4 | 1
CCOCCCNC(=O)c1ccc(CS(=O)(=O)Cc2ccccc2F)o1 | -8 | -5 | 19 | 5 | -28 | 6
CCOC(=O)c1oc2ccccc2c1NC(=O)c1cccc(OC)c1 | -17 | -33 | -10 | 9 | -52 | 4
CCOC(=O)c1nc2c(=O)n(C)c(=O)n(C)c2n(C)c1=O | . | -13 | -23 | 48* | 7 | 2
COCCN1CCC(CNCc2c(C(=O)N3CCCCC3)nc3c(C)cccn23)C1 (stereo not given) | -15 | -19 | -17 | 11 | -6 | 3
O=C(Nc1ccc(Cl)cc1)Nc1ccccc1NS(=O)(=O)c1cccs1 | -13 | -7 | 9 | 60* | -26 | 15
Cc1cc(C)n(-c2nc(Nc3ccccc3C)nc(-n3nc(C)cc3C)n2)n1 | 6 | 26 | 87* | 14 | 27 | 39*
CCOC(=O)c1cccc(NC(=O)CCS(=O)(=O)c2cccc3nsnc23)c1 | -8 | -25 | 1 | 69 | -34 | 19
Cc1ccc2[nH]c(=O)c(CN(Cc3ccco3)S(=O)(=O)c3c(C)ccc4nsnc34)cc2c1 | -7 | -16 | 34 | 19 | -16 | 16
S=c1[nH]nc(Cc2c[nH]c3ccccc23)o1 | -6 | -5 | -5 | 1 | -18 | 4
COc1ccc(-c2cc(C(F)(F)F)c(C#N)c(SCC(=O)Nc3nc(C)co3)n2)cc1 | -7 | -5 | . | 7 | -3 | .
C[C@]12Cc3ccccc3C1CC1=N[C@@H](C3CCCCC3)O[C@@]13C[C@@H]2C(=O)N3C1CCN(Cc2ccccc2)CC1 (stereo not given in full) | . | . | -42 | . | . | -2
CCCCOCCCNC(=O)C[C@H]1C[C@@]2(C(=O)OC)C(=C[C@H](COCc3ccccc3)O[C@@H]2C)N(CCC2=CCCCC2)C1=O | . | . | -24 | . | . | -3
COCCN(C(=O)CNC(=O)c1ccco1)C(C(=O)NC1CCCCC1)c1cccs1 (stereo not given) | -8 | -19 | -11 | -5 | -18 | 2
Cc1cc(OCC(=O)NCc2ccncc2)c2c(C)c(C)c(=O)oc2c1 | 1 | -3 | 0 | 15 | -21 | -2
Cn1cc(C(=O)N/N=C/c2ccc3c(c2)OCO3)c2ccccc21 | 1 | -5 | 9 | 43* | 11 | 10
O=C(CSc1ccccc1)Nc1nnc(C2CC2)s1 | 15 | 30* | -24 | 21 | -4 | 8

Compound activity (PubChem)
